# The source made the active and inactive calls. The rule behind the calls is not given here.
# Assays:
# Candida albicans [1] = test: Antifungal activity against Fluconazole resistant Candida albicans clinical isolate 17 after 48 hrs by CLSI method; type: functional, organism-based
# Method in brief: (§1)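 CLSI broth microdilution. Colonies from 24–72 h SD agar suspended in saline and sized by OD630 standard curve. Inoculum 1.5 × 10³ CFU/ml (final) in RPMI 1640 (0.2% dextrose, 0.03% glutamine, 0.165 M MOPS, pH 7.0). Twofold dilutions (11 levels) from 20% DMSO-saline, in duplicate. 35°C for 48 h, OD530 read before and after. IC50 fitted from % growth. MIC: no detectable growth. MFC: subculture onto SD agar.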
# [2] = test system: Trichophyton mentagrophytes; test: Antifungal activity against Trichophyton mentagrophytes ATCC 9533 by CLSI method; type: functional, organism-based
# Method in brief: (§2)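 Growth scraped from 1- to 6-week-old potato dextrose slants and filtered through Miracloth. Diluted in 5% Alamar blue-RPMI 1640 (MOPS pH 7.0) to 2.7 × 10⁴ CFU/ml. Eleven twofold dilutions in duplicate. Fluorescence at 544 nm excitation/590 nm emission read before and after 35°C, 5 days. IC50 fitted from percent growth. MIC taken as no detectable growth; MFC from clear or blue wells plated on PD agar.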
# Candida parapsilosis [3] = test: Antifungal activity against Candida parapsilosis ATCC 22019 after 48 hrs by CLSI method; type: functional, organism-based; conditions: Lodderomyces parapsilosis, ATCC 22019, 48 h
# Method in brief: (§3)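 Yeast suspensions made from 3-5 colonies off 24-72 h SD agar plates in saline. They were diluted by OD630 standard curve in RPMI 1640 (0.2% dextrose, 0.03% glutamine, 0.165 M MOPS, pH 7.0) to 1.5 × 10³ CFU/ml. Twofold dilutions (11 concentrations, 20% DMSO-saline) run in duplicate. OD530 read before and after 35°C, 48 h. Line values are top test concentrations; no-growth endpoints give MIC/MFC.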
# Candida albicans [4] = test: Antifungal activity against Candida albicans ATCC 14053 after 48 hrs by CLSI method; type: functional, organism-based; conditions: ATCC 14053, 48 h; method in brief: as §1
# Candida albicans [5] = test: Antifungal activity against Candida albicans ATCC 32354 after 48 hrs by CLSI method; type: functional, organism-based; conditions: ATCC 32354, 48 h; method in brief: as §1
# Candida albicans [6] = test: Antifungal activity against Candida albicans ATCC 60193 after 48 hrs by CLSI method; type: functional, organism-based; conditions: ATCC 60193, 48 h; method in brief: as §1
# Candida albicans [7] = test: Antifungal activity against Candida albicans ATCC 200955 after 48 hrs by CLSI method; type: functional, organism-based; conditions: ATCC 200955, 48 h; method in brief: as §1
# Trichophyton rubrum [8] = test: Antifungal activity against Trichophyton rubrum ATCC MYA-4438 by CLSI method; type: functional, organism-based; method in brief: as §2
# Candida albicans [9] = test: Antifungal activity against Candida albicans ATCC 90028 after 48 hrs by CLSI method; type: functional, organism-based; conditions: ATCC 90028, 48 h; method in brief: as §1
# Pichia kudriavzevii [10] = test: Antifungal activity against Candida krusei ATCC 6258 after 48 hrs by CLSI method; type: functional, organism-based; conditions: ATCC 6258, 48 h
# Method in brief: (§4)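 Candida inocula came from 24–72-h SD agar colonies suspended in saline. They were diluted by OD630 standard curve into RPMI 1640 (0.2% dextrose, 0.03% glutamine, 0.165 M MOPS, pH 7.0) to 1.5 × 10³ CFU/ml. Compounds were run as 11 twofold dilutions in 20% DMSO-saline, in duplicate, at 35°C for 48 h, with OD530 read before and after. Percent growth at the top concentration, IC50, MIC, and MFC (SD agar plating) were derived.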
# Trichophyton rubrum [11] = test: Antifungal activity against Trichophyton rubrum ATCC 10218 by CLSI method; type: functional, organism-based; method in brief: as §2
# Candida albicans [12] = test: Antifungal activity against Fluconazole resistant Candida albicans clinical isolate 1 after 48 hrs by CLSI method; type: functional, organism-based; method in brief: as §1
# Candida tropicalis [13] = test: Antifungal activity against Candida tropicalis ATCC 750 after 48 hrs by CLSI method; type: functional, organism-based; conditions: ATCC 750, 48 h; method in brief: as §3
# Aspergillus fumigatus [14] = test: Antifungal activity against Aspergillus fumigatus ATCC 90906 after 48 h by CLSI method; conditions: ATCC 90906, 48 h
# Candida albicans [15] = test: Antifungal activity against Candida albicans ATCC 60193 at 162.1 uM after 48 hrs by CLSI method; type: functional, organism-based; method in brief: as §4
# KB = test: Cytotoxicity against human KB cells up to 32 uM by neutral red method; type: cell-based
# Method in brief: (§5)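 Neutral red uptake cytotoxicity, top concentration 32 μM.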
# Trichophyton rubrum [16] = test: Antifungal activity against Trichophyton rubrum ATCC 10218 at 162.1 uM after 5 days by CLSI method; type: functional, organism-based
# [17] = test system: Trichophyton mentagrophytes; test: Antifungal activity against Trichophyton mentagrophytes ATCC 9533 at 162.1 uM after 5 days by CLSI method; type: functional, organism-based
# Aspergillus fumigatus [18] = test: Antifungal activity against Aspergillus fumigatus ATCC 204305 after 48 h by CLSI method; conditions: ATCC 204305, 48 h
# SK-OV-3 = test: Cytotoxicity against human SKOV3 cells up to 32 uM by neutral red method; type: cell-based; method in brief: as §5
# Cryptococcus neoformans [19] = test: Antifungal activity against Cryptococcus neoformans ATCC 90113 at 162.1 uM after 72 hrs by CLSI method; type: functional, organism-based
# Method in brief: (§6)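 SD broth replaced RPMI because growth in RPMI was poor; other CLSI conditions were kept. Inoculum was 1.5 × 10³ CFU/ml from colonies on SD agar, checked by plating. Twofold serial dilutions (11 concentrations) in 20% DMSO-saline were tested in duplicate. OD530 was read before and after incubation at 35°C for 72 h. Percent growth gave IC50; the MIC is the lowest concentration with no detectable growth.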
# LLC-PK1 = test: Cytotoxicity against pig LLC-PK1 cells up to 32 uM by neutral red method; type: cell-based, Sus scrofa; method in brief: as §5
# Aspergillus fumigatus [20] = test: Antifungal activity against Aspergillus fumigatus ATCC 90906 at 162.1 uM after 48 hrs by CLSI method; type: functional, organism-based
# [21] = test system: Trichophyton mentagrophytes; test: Antifungal activity against Trichophyton mentagrophytes ATCC MYA-4439 by CLSI method; type: functional, organism-based; method in brief: as §2
# Cryptococcus neoformans [22] = test: Antifungal activity against Cryptococcus neoformans ATCC 66031 at 162.1 uM after 72 hrs by CLSI method; type: functional, organism-based; method in brief: as §6
# Candida albicans [23] = test: Antifungal activity against Candida albicans ATCC 200955 at 162.1 uM after 48 hrs by CLSI method; type: functional, organism-based; method in brief: as §4
# Aspergillus fumigatus [24] = test: Antifungal activity against Aspergillus fumigatus ATCC 204305 at 162.1 uM after 48 hrs by CLSI method; type: functional, organism-based
# SK-MEL = test: Cytotoxicity against human SK-MEL cells up to 32 uM by neutral red method; type: cell-based; method in brief: as §5
# Candida albicans [25] = test: Antifungal activity against Candida albicans ATCC 90028 at 162.1 uM after 48 hrs by CLSI method; type: functional, organism-based; method in brief: as §4
# Candida albicans [26] = test: Antifungal activity against Candida albicans ATCC 14053 at 162.1 uM after 48 hrs by CLSI method; type: functional, organism-based
# Candida albicans [27] = test: Antifungal activity against Candida albicans ATCC 32354 at 162.1 uM after 48 hrs by CLSI method; type: functional, organism-based; method in brief: as §4
# Vero = test: Cytotoxicity against African green monkey Vero cells up to 32 uM by neutral red method; type: cell-based; conditions: chlorocebus sabaeus; method in brief: as §5
# [28] = test system: Trichophyton mentagrophytes; test: Antifungal activity against Trichophyton mentagrophytes ATCC MYA-4439 at 162.1 uM after 5 days by CLSI method; type: functional, organism-based
# Candida albicans [29] = test: Antifungal activity against Fluconazole resistant Candida albicans isolate 17 at 162.1 uM after 48 hrs by CLSI method; type: functional, organism-based
# Method in brief: (§7)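 Candida in CLSI broth microdilution. Saline colony suspension set to 1.5 × 10³ CFU/ml (final) in MOPS-buffered RPMI 1640, pH 7.0. Test agent given as twofold serial dilutions in 20% DMSO-saline, duplicate wells. 35°C for 48 h. Growth read as OD530 before and after incubation. Percent inhibition scored at the highest test concentration.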
# Candida parapsilosis [30] = test: Antifungal activity against Candida parapsilosis ATCC 22019 at 162.1 uM after 48 hrs by CLSI method; type: functional, organism-based; method in brief: as §3
# Nakaseomyces glabratus = test: Antifungal activity against Candida glabrata ATCC 90030 at 162.1 uM after 48 hrs by CLSI method; type: functional, organism-based; method in brief: as §4
# Candida tropicalis [31] = test: Antifungal activity against Candida tropicalis ATCC 750 at 162.1 uM after 48 hrs by CLSI method; type: functional, organism-based; method in brief: as §3
# Pichia kudriavzevii [32] = test: Antifungal activity against Candida krusei ATCC 6258 at 162.1 uM after 48 hrs by CLSI method; type: functional, organism-based; method in brief: as §4
# Trichophyton rubrum [33] = test: Antifungal activity against Trichophyton rubrum ATCC MYA-4438 at 162.1 uM after 5 days by CLSI method; type: functional, organism-based
# Aspergillus flavus = test: Antifungal activity against Aspergillus flavus ATCC 204304 at 162.1 uM after 48 hrs by CLSI method; type: functional, organism-based
# Candida albicans [34] = test: Antifungal activity against Fluconazole resistant Candida albicans isolate 1 at 162.1 uM after 48 hrs by CLSI method; type: functional, organism-based; method in brief: as §7
# BT-549 = test: Cytotoxicity against human BT549 cells up to 32 uM by neutral red method; type: cell-based; method in brief: as §5
# Aspergillus niger = test: Antifungal activity against Aspergillus niger ATCC 16404 at 162.1 uM after 48 hrs by CLSI method; type: functional, organism-based
structure (smiles),measurement,setting,value
OC(Cn1cncn1)(Cn1cncn1)c1ccc(F)cc1F [FLUCONAZOLE],IC50,Candida albicans [1],163 µM
same,IC50,[2],29.5 µM
same,MIC,[2],61.2 µM
same,IC50,Candida parapsilosis [3],3.4 µM
same,MIC,Candida parapsilosis [3],10.2 µM
same,IC50,Candida albicans [4],500 nM
same,MIC,Candida albicans [4],1.3 µM
same,IC50,Candida albicans [5],800 nM
same,MIC,Candida albicans [5],5.7 µM
same,IC50,Candida albicans [6],0.4 µM
same,MIC,Candida albicans [6],0.6 µM
same,IC50,Candida albicans [7],0.4 µM
same,MIC,Candida albicans [7],1.3 µM
same,IC50,Trichophyton rubrum [8],2700 nM
same,MIC,Trichophyton rubrum [8],6.4 µM
same,IC50,Candida albicans [9],0.8 µM
same,MIC,Candida albicans [9],6.4 µM
same,IC50,Pichia kudriavzevii [10],126 µM
same,MIC,Pichia kudriavzevii [10],163 µM
same,IC50,Trichophyton rubrum [11],1800 nM
same,MFC,Trichophyton rubrum [11],163 µM
same,MIC,Trichophyton rubrum [11],1.9 µM
same,IC50,Candida albicans [12],0.8 µM
same,MIC,Candida albicans [12],5.1 µM
same,IC50,Candida tropicalis [13],4.3 µM
same,MIC,Candida tropicalis [13],15.3 µM
CCCCCCCCCCCCCC#CCCCCC(=O)O [6-ICOSYNOIC ACID],IC50,Aspergillus fumigatus [14],81 µM
same,IC50,Candida albicans [1],55 µM
same,Activity,Candida albicans [15],inactive
same,Activity,KB,Non-toxic
same,Activity,Trichophyton rubrum [16],inactive
same,Activity,[17],inactive
same,IC50,Aspergillus fumigatus [18],32.3 µM
same,Activity,SK-OV-3,Non-toxic
same,Activity,Cryptococcus neoformans [19],inactive
same,Activity,LLC-PK1,Non-toxic
same,IC50,Candida albicans [4],> 162000 nM
same,Activity,Aspergillus fumigatus [20],inactive
same,IC50,Candida albicans [5],> 162000 nM
same,IC50,Candida albicans [6],81 µM
same,IC50,[21],> 162 µM
same,Activity,Cryptococcus neoformans [22],inactive
same,IC50,Candida albicans [7],53.4 µM
same,Activity,Candida albicans [23],inactive
same,Activity,Aspergillus fumigatus [24],inactive
same,Activity,SK-MEL,Non-toxic
same,Activity,Candida albicans [25],inactive
same,Activity,Candida albicans [26],inactive
same,Activity,Candida albicans [27],inactive
same,Activity,Vero,Non-toxic
same,Activity,[28],inactive
same,Activity,Candida albicans [29],inactive
same,IC50,Candida albicans [9],67.3 µM
same,IC50,Pichia kudriavzevii [10],106 µM
same,Activity,Candida parapsilosis [30],inactive
same,IC50,Candida albicans [12],86.6 µM
same,Activity,Nakaseomyces glabratus,inactive
same,Activity,Candida tropicalis [31],inactive
same,Activity,Pichia kudriavzevii [32],inactive
same,Activity,Trichophyton rubrum [33],inactive
same,Activity,Aspergillus flavus,inactive
same,Activity,Candida albicans [34],inactive
same,Activity,BT-549,Non-toxic
same,Activity,Aspergillus niger,inactive
